For assay [1], the species on record is Cavia porcellus. The experiment in a line: Inhibition of spontaneous tone in guinea pig tracheal spirals. The class given is functional, Trachea. The essentials: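 Guinea pig tracheal spiral strips held isometrically in oxygenated Krebs solution. Intrinsic activity is the ratio of maximum relaxation to the isoprenaline maximum, given as an arithmetic mean.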

Assay [2] is filed under the species Cavia porcellus. Description: Evaluated by measuring inhibition of spontaneous tone in guinea pig tracheal spirals. The assay is classed as functional, Trachea. The essentials:
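Guinea pig tracheal spiral strips held isometrically in oxygenated Krebs solution. […] It is generally a geometric mean of ≥3 determinations, except where IC50 >15 μM. Intrinsic activity is the ratio of maximum relaxation to the isoprenaline maximum, given as an arithmetic mean.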

For assay [3], the system named is Cavia porcellus. Description: Inhibition of Histamine-induced bronchospasm was measured by measuring % prolongation of collapse time of guinea pig at different intervals of time at a peroral dose of 20 mg/kg (time between dose and challenge 60 min). The class given is functional. As to conditions: route oral. The essentials: (§1)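 Male guinea pigs (400-460 g) were dosed orally with compound or vehicle and placed in a ca. 8-L chamber. At set times after dosing they were challenged for 4 min with aerosol from 5 mM histamine diphosphate, generated over 20 s by ultrasonic nebulizer. Time from aerosol to collapse was recorded. Data are means ± SE.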

Assay [4] has as its system Cavia porcellus. Description: Inhibition of Histamine-induced bronchospasm was measured by measuring % prolongation of collapse time of guinea pig at different intervals of time at a peroral dose of 20 mg/kg (time between dose and challenge 30 min). The class given is functional. As to conditions: route oral. The essentials:
as §1

Assay [5] concerns Cavia porcellus. Description: Inhibition of Histamine-induced bronchospasm was measured by measuring % prolongation of collapse time of guinea pig at different intervals of time at a peroral dose of 20 mg/kg (time between dose and challenge 120 min). Conditions: route oral. The assay is classed as functional. In outline:
as §1

Assay [6] deals with Cavia porcellus. The experiment in a line: Inhibition of Histamine-induced bronchospasm was measured by measuring % prolongation of collapse time of guinea pig at different intervals of time at a peroral dose of 10 mg/kg (time between dose and challenge 60 min). The assay is classed as functional. As to conditions: route oral. In outline: as §1
The test system of assay [7] is Cavia porcellus. Description: Inhibition of Histamine-induced bronchospasm was measured by measuring % prolongation of collapse time of guinea pig at different intervals of time at a peroral dose of 5 mg/kg (time between dose and challenge 60 min). The assay is classed as functional. Conditions: route oral. In outline:
as §1

Assay [8] relates to Cavia porcellus. Description: Inhibition of Histamine-induced bronchospasm was measured by measuring % prolongation of collapse time of guinea pig at different intervals of time at a peroral dose of 20 mg/kg (time between dose and challenge 90 min). The assay is classed as functional. Conditions: route oral. In outline:
as §1

Assay [9] concerns Cavia porcellus. Description: Inhibition of Histamine-induced bronchospasm was measured by measuring % prolongation of collapse time of guinea pig at different intervals of time at a peroral dose of 10 mg/kg (time between dose and challenge 15 min). As to conditions: route oral. The class given is functional. In outline: as §1
For assay [10], the system named is Cavia porcellus. Description: Inhibition of Histamine-induced bronchospasm was measured by measuring % prolongation of collapse time of guinea pig at different intervals of time at a peroral dose of 20 mg/kg (time between dose and challenge 15 min). The assay is classed as functional. As to conditions: route oral. In outline:
as §1

The species entered for assay [11] is Cavia porcellus. The experiment in a line: Inhibition of Histamine-induced bronchospasm was measured by measuring % prolongation of collapse time of guinea pig. The class given is functional. In outline:
as §1

A value given as a limit tells only on which side of the number the result lay.

The record followed here is ChEMBL document CHEMBL1125189, “Relaxant activity of 6-cyano-2,2-dimethyl-2H-1-benzopyran-4-carboxamides and -thiocarboxamides and their analogues in guinea pig trachealis” (J Med Chem, 1991).

For the compound `CSC(SC)=C1C(=O)C(C)(C)Oc2ccc(C#N)cc21`, in the assay filed under Cavia porcellus [1] (Cavia porcellus, Trachea), the IC50 (commonly the midpoint of a concentration-inhibition curve) is above 20 µM.
`CC1(C)Oc2ccc(C#N)cc2C(c2nc3ccccc3s2)=C1O` showed an IC50 in the assay listed under Cavia porcellus [1] (Cavia porcellus, Trachea) of 1.36 µM. Moreover, the Intinsic activity in the assay filed under Cavia porcellus [2] was determined as 0.96. Besides, the Prolongation with Cavia porcellus [3] is reported as -1%.
Compound `C/N=C(/S)C1=CC(C)(C)Oc2ccc(C#N)cc21` had an Intinsic activity in the assay listed under Cavia porcellus [2] of 0.88. Moreover, the Prolongation in the assay with Cavia porcellus [4] came to 244%; in the assay with Cavia porcellus [3], 230%; in the assay on Cavia porcellus [5] it was 187%; in the assay on Cavia porcellus [6], 9%; in the assay on Cavia porcellus [7] it was 12%; in the assay on Cavia porcellus [8] it was 175%.
Turning to `CC1(C)Oc2ccc(C#N)cc2C(F)(C(=O)Nc2ccccc2)C1=O` (stereo not given), in the assay listed under Cavia porcellus [2], the Intinsic activity stood at 0.95. Also, the Prolongation in the assay on Cavia porcellus [6] is given as 10%.
For the compound `COC1=C(C(=O)Nc2ccccc2)c2cc(C#N)ccc2OC1(C)C`, the IC50 in the assay listed under Cavia porcellus [1] (Cavia porcellus, Trachea) was above 20 µM.
Compound `CC1(C)C=C(C(=O)Nc2ccccc2)c2cc(C#N)ccc2O1` displayed an IC50 in the assay filed under Cavia porcellus [1] (Cavia porcellus, Trachea) of 1.14 µM. For the same compound, the Intinsic activity in the assay filed under Cavia porcellus [2] is reported as 0.86. Moreover, the Prolongation with Cavia porcellus [3] is listed as 34%.
`COc1ccc(NC(=S)C2=C(O)C(C)(C)Oc3ccc(C#N)cc32)cc1`: half-maximal inhibition in the assay listed under Cavia porcellus [1] (Cavia porcellus, Trachea) (IC50) required 6.4 µM. This compound registered an Intinsic activity in the assay listed under Cavia porcellus [2] of 0.6.
Taken in the same sequence, the figures for `CC(C)(C)/N=C(\S)C1=CC(C)(C)Oc2ccc(C#N)cc21` were above 20 µM and 0.
Taken in the same sequence, the figures for `COc1ccc(NC(=O)C2=C(O)C(C)(C)Oc3ccc(C#N)cc32)cc1` were 1.2 µM and 0.94.
`CC(C)(C)/N=C(\S)C1=C(O)C(C)(C)Oc2ccc(C#N)cc21`: in the assay listed under Cavia porcellus [1] (Cavia porcellus, Trachea), the IC50 was found to be 4.35 µM. This compound also showed an Intinsic activity in the assay filed under Cavia porcellus [2] of 0.93.
Take `CC1(C)Oc2ccc(C#N)cc2C(/C(S)=N/c2ccc(F)cc2)=C1O`: in the assay filed under Cavia porcellus [2], the Intinsic activity worked out at 0.88.
Consider `CC1(C)Oc2ccc(C#N)cc2C(C(=O)Nc2ccccc2)=C1O`, for which the Intinsic activity in the assay filed under Cavia porcellus [2] was determined as 0.98. Further, the Prolongation in the assay on Cavia porcellus [9] is reported as -6%; with Cavia porcellus [6], -14%.
`CC1(C)Oc2ccc(C#N)cc2C(/C(S)=N/c2ccccc2)=C1O` had an IC50 in the assay listed under Cavia porcellus [1] (Cavia porcellus, Trachea) of 0.25 µM. The compound also displayed an Intinsic activity in the assay filed under Cavia porcellus [2] of 0.99. The figures for the Prolongation in the assay on Cavia porcellus [4], with Cavia porcellus [3] and with Cavia porcellus [10] were 14%, 10% and 63%, respectively.
Regarding `CO/C(=N\c1ccccc1)C1=C(O)C(C)(C)Oc2ccc(C#N)cc21`, the Intinsic activity in the assay filed under Cavia porcellus [2] is 0.82. Moreover, the Prolongation in the assay on Cavia porcellus [7] is on record as 1%.
For `CC1(C)Oc2ccc(C#N)cc2C(C)(C(=O)Nc2ccccc2)C1=O` (stereo not given), the IC50 in the assay filed under Cavia porcellus [1] (Cavia porcellus, Trachea) was above 20 µM.
In turn, `CC(=O)OC1=C(C(=O)N(C(C)=O)c2ccccc2)c2cc(C#N)ccc2OC1(C)C` gave an IC50 in the assay filed under Cavia porcellus [1] (Cavia porcellus, Trachea) of 1.35 µM. The compound further showed an Intinsic activity in the assay listed under Cavia porcellus [2] of 0.95. Further, the Prolongation in the assay with Cavia porcellus [3] is 5%.
Consider `C/N=C(\S)C1=C(O)C(C)(C)Oc2ccc(C#N)cc21`, for which the Intinsic activity in the assay filed under Cavia porcellus [2] was 0.69.
Compound `C/N=C(\S)C1c2cc(C#N)ccc2OC(C)(C)C1O` (cis isomer) gave an IC50 in the assay filed under Cavia porcellus [1] (Cavia porcellus, Trachea) of 5.92 µM. This compound returned an Intinsic activity in the assay filed under Cavia porcellus [2] of 0.84.
For the compound `CC1(C)Oc2ccc(C#N)cc2C(/C(S)=N/c2ccccc2)C1O` (cis isomer), the IC50 in the assay filed under Cavia porcellus [1] is above 20 µM. This compound returned an Intinsic activity in the assay filed under Cavia porcellus [2] of 0.14.
The compound `CC(C)(C)/N=C(\S)C1c2cc(C#N)ccc2OC(C)(C)C1O` (stereo in doubt; 11a) showed an IC50 in the assay filed under Cavia porcellus [1] (Cavia porcellus, Trachea) above 20 µM. Further, the Intinsic activity in the assay filed under Cavia porcellus [2] is 0.3.
On to `CC(C)(C)/N=C(\S)C1c2cc(C#N)ccc2OC(C)(C)C1O` (stereo in doubt; 11b), for which half-maximal inhibition in the assay listed under Cavia porcellus [1] (IC50) was put at 11.1 µM. The compound further displayed an Intinsic activity in the assay filed under Cavia porcellus [2] of 0.79.
The corresponding values for `C/N=C(\S)C1c2cc(C#N)ccc2OC(C)(C)C1O` (trans isomer) are 5.6 µM and 0.93.
The corresponding values for `CC1(C)Oc2ccc(C#N)cc2C(/C(S)=N/c2ccccc2)C1O` (trans isomer) are 3.4 µM and 0.82.
Consider `CC1(C)Oc2ccc(C#N)cc2C(N2CCCC2=O)C1O` (stereo not given) [CROMAKALIM], for which the Intinsic activity in the assay filed under Cavia porcellus [2] worked out at 0.89. Moreover, in the assay listed under Cavia porcellus [11], the Prolongation was 174%.
